CTSL1 counter: blocks F. hepatica cathepsin L1 in PFM18AAP counter-screen. inhibition, % at 5.96 µM. AID 1906. recombinant F. hepatica cathepsin L1, Z-Leu-Arg-MCA fluorescence. 300,000 compounds, 0.49% hits;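 active = inhibition above the mean of all tested compounds plus 3 SD, set per screening campaign, cut at about 17% in these data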;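 note: 0% = plate median of test compound wells and 100% = 1 µM Z-Phe-Ala-diazomethylketone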
PAD4 inh: blocks human protein arginine deiminase 4; recombinant PAD4, RCA probe fluorescence polarization; inhibition, % at 6.36 µM; 330,000 compounds, 0.41% hits;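 active = percent inhibition above a cutoff equal to the mean of all tested compounds plus 3 SD, cut at about 15% in these data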;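 note: 0% = PAD4 with RCA probe and DMSO and 100% = probe without PAD4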
GSTO1 inh: counter-screen for RBBP9 inhibitors: inhibitors of human GSTO1 | recombinant GSTO1, activity-based probe fluorescence polarization | inhibition, % at 5.96 µM | 300,000 compounds, 1.1% hits;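 active = inhibition above the campaign mean inhibition plus 3 SD, cut at about 35% in these data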;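 note: 0% = GSTO1-1 with DMSO and 100% = wells lacking GSTO1-1 enzyme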
Target sequence (P78417 whole entry, looked up): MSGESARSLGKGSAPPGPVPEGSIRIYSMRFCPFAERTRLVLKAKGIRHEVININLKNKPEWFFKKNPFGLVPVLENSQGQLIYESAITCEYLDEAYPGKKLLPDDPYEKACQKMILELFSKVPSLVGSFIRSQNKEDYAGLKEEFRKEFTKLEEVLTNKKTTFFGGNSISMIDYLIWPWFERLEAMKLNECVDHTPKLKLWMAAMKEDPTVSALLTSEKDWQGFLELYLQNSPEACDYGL
TDP2 inh: TDP2 (human) inhibition, absorbance primary screen; O95551; recombinant TDP2, T5PNP hydrolysis, p-nitrophenol absorbance 415 nm; inhibition, % at 12.8 µM; 370,000 compounds, 0.34% hits; AID 720702;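 active = inhibition above the mean of all tested compounds plus 3 SD, set per campaign, cut at about 25% in these data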;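 note: 0% = DMSO with enzyme and 100% = buffer with substrate but no TDP2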
Target sequence (O95551 whole entry, looked up): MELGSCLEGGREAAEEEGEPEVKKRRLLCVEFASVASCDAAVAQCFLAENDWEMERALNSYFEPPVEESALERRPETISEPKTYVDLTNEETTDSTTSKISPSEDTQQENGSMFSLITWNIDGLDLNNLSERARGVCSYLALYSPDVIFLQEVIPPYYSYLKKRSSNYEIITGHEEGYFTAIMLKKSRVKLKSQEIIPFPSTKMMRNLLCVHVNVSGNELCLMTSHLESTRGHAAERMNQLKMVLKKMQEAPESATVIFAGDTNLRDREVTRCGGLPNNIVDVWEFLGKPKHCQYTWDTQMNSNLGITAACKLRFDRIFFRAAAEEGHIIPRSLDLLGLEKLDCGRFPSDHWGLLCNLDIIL
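Test system: Human TDP2 enzyme | Reagent: 5 mM T5PNP | Compound dosing: 12.8 µM single point, 1% DMSO | Incubation: Enzyme reaction with compound for 2 h at 37 °C | Technique: p-Nitrophenol epi absorbance | Read-out: % inhibition relative to enzyme-containing and enzyme-free wells | Benchmarks: High control without enzyme, low control DMSO plus TDP2 | Replicates: Singlicate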
Apaf-1 inh: human Apaf-1 inhibition; O14727; reconstituted apoptosome caspase-3 activity, DEVD-Rh110 fluorescence; inhibition, % at 20 µM; 330,000 compounds, 0.71% hits; AID 489030; active = inhibition of at least 40% at 20 µM;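 note: plate controls were DMSO wells for no effect and DEVD-CHO caspase inhibitor wells for full effect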
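Material: biochemical Apaf-1 apoptosome reconstitution. Medium: Hepes buffer, pH 7.5. Also added: cytochrome c activation, bis-DEVD rhodamine 110 substrate. Timing: 30 min compound preincubation, 50 min activation, room temperature. Measured by: rhodamine 110 fluorescence at Ex 480/Em 540 nm.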
GSTO1 inh conf: confirmation of human GSTO1 inhibitors | shares compounds with GSTO1 inh | 2,400 compounds, 54% hits | AID 2176 | recombinant GSTO1, probe fluorescence polarization | inhibition, % at 5.96 µM;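 active = inhibition above the primary screen's cutoff, its mean inhibition plus 3 SD, cut at about 35% in these data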;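 note: loss of polarization as inhibitors block binding of rhodamine sulfonate ester activity probe; 0% = GSTO1 with DMSO and 100% = wells lacking GSTO1 enzyme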
An asterisk follows results filed as active; . = no result given. An excerpt weighted towards active compounds, which were near 1.8% of everything screened.

SMILES	CTSL1 counter	PAD4 inh	GSTO1 inh	TDP2 inh	Apaf-1 inh	GSTO1 inh conf
Cc1cc(C)n(/N=C\c2c(O)ccc3ccccc23)c(=O)c1C(N)=O	7	-9	43*	-6	9	6
NC1=C(Br)C(=O)c2ccccc2C1=O	35*	4	66*	15	71*	28
C=CCOC(=O)N[C@@H](c1coc2ccccc2c1=O)[C@@H](C)/C=C/CC(=O)OC	.	.	.	-6	.	.
O=C(O)CN1C(=O)/C(=C\c2cccc(OCc3ccccc3)c2)SC1=S	3	1	40*	18	4	30
CC(C)C[C@@H]1COc2cccc(N3CCCC3)c2S(=O)(=O)N1	.	.	.	9	.	.
COc1cc(NCCCCCCCN)c2ncccc2c1	2	27*	46*	.	95*	60*
COCC(C)OC(=O)c1c(N)n(CC(C)C)c2nc3ccccc3nc12 (stereo not given)	1	-18	45*	3	22	2
CC1(C)OC(=O)C2=C(CC(CCc3ccccc3)OC2c2cccc(C(F)(F)F)c2)O1 (stereo not given)	.	.	.	0	.	.
S=C(Nc1ccc(Br)cc1)OCCN1CCCC12CCC(c1ccccc1)CC2 (stereo not given)	.	.	.	0	.	.
CN1C(=O)[C@@]2(C3=C(CCCC3=O)OC3=C2C(=O)CC(C)(C)C3)c2ccccc21	.	.	.	-1	.	.
CCCC1CCC2(CC1)CCC2OC(=S)NCc1ccc(Cl)cc1 (stereo not given)	.	.	.	-6	.	.
Cc1nnc(NC(=O)c2cc(-c3ccco3)nc3ccccc23)s1	5	-8	40*	-1	13	10
CC(=O)C1=C(O)C(=O)N(CCc2c[nH]c3ccccc23)C1c1ccc(C)cc1 (stereo not given)	-5	0	0	7	4	.
CCOC(=O)C1=C(Cc2ccc(F)cc2)C(=O)c2ccccc2C1=O	-1	-37	38*	31*	27	4
O=C(CN1CCCCCC1)Nc1cc([N+](=O)[O-])ccc1Cl	1	0	57*	5	4	14
Cc1ccc(C(C(=O)NCC2CCCO2)N(C(=O)c2snc(C(N)=O)c2N)c2ccc(F)cc2)o1 (stereo not given)	3	5	-3	1	13	.
N#Cc1ccc(C23CC4(C2)[C@H](CN(CC2CCCCC2)[C@@H]4c2ccccc2)C3c2ccccc2)cc1 (stereo not given in full)	-1	0	7	-2	22	.
CCOc1ccc(C(c2c(C)[nH][nH]c2=O)c2c(C)[nH][nH]c2=O)cc1OC	7	7	42*	0	21	1
O=C(COC(=O)C1CC1)Nc1ncc(C(F)(F)F)cc1Cl	-11	1	8	7	-1	.
COc1cc(S(=O)(=O)N(Cc2cccnc2)Cc2ccco2)ccc1-n1cnnn1	-2	-3	40*	7	26	4
COc1ccc2nc(C)cc(SCC(=O)N/N=C/c3ccc(O)c(O)c3)c2c1	3	6	51*	5	-7	4
CC(Oc1ccc(Cl)cc1Cl)C(=O)NC1=NN(c2ccccc2)C(=O)C1 (stereo not given)	0	9	39*	2	25	-2
CCCCNC(=O)C[C@H]1C[C@@]2(C(=O)OC)C(=C[C@H](C(C)(C)C)O[C@@H]2C)N(Cc2ccccc2)C1=O	.	.	.	-4	.	.
Oc1ccc(/C=N/Nc2ccc(Cl)nn2)c(O)c1O	-5	6	71*	11	21	15
COc1ccc(N(C(=O)Cc2cccs2)C(C(=O)NC2CCCC2)c2ccncc2)cc1 (stereo not given)	-5	-3	3	6	-6	.
SMILES	CTSL1 counter	PAD4 inh	GSTO1 inh	TDP2 inh	Apaf-1 inh	GSTO1 inh conf
CCOC(=O)N1CCC(N2C(=O)c3ccccc3C2Nc2cc(C(=O)OC)cc(C(=O)OC)c2)CC1 (stereo not given)	-2	-1	59*	-13	19	-1
Cc1cc(O)cc(=O)n1-c1cccc([N+](=O)[O-])c1	.	.	.	8	.	.
COc1ccccc1C1CC(=O)NC(C)=C1C(=O)OCC(C)C (stereo not given)	0	-2	-3	-12	9	.
C=CCN1C(=O)[C@@H](CC(=O)NCc2ccccc2)[C@]2(C(=O)OC)CCCCC=C12	.	.	.	-4	.	.
COc1cccc2c(SCC(=O)N/N=C/c3ccc(O)c(O)c3)cc(C)nc12	3	1	62*	-9	.	9
CCOC(=O)C1CCN(C(=O)c2ccc(C)o2)CC1	.	-5	.	4	-9	.
COC(=O)c1ccc2nc(-c3cccc(Br)c3)c(Cc3cccc(Cl)c3)n2c1	.	.	.	2	.	.
COc1cc(C(=O)OCc2csc(CC(=O)Nc3cc(C)ccc3C)n2)ccc1OC(F)F	.	.	.	-8	.	.
CCN(CC(=O)NCc1cccs1)C(=O)CCCOc1ccccc1	.	-4	.	-4	19	.
C=CCn1c(SCC(=O)O)nnc1-c1ccco1	.	.	.	-4	.	.
Cc1cc(C)c2c(CCl)cc(=O)oc2c1	2	2	65*	21	4	97*
COc1ccccc1N1CCN(N=Cc2ccccc2Br)CC1	.	.	.	0	.	.
O=C(CSc1nnc(-c2cccnc2)n1-c1ccc(Cl)cc1)Nc1ccccc1-c1ccccc1	.	.	.	-5	.	.
CCOC(=O)N1CCN(C(=O)C[C@@H]2C[C@]3(C(=O)OCC)CCC4=C3N(CCC4)C2=O)CC1	.	.	.	-1	.	.
CCCCCCCNC(=O)C1(CC2CC(c3ccccc3)=NO2)CCNCC1 (stereo not given)	-1	3	0	1	23	.
CCc1cc(=O)oc2cc(OC(C)=O)cc(OC(C)=O)c12	-19	1	47*	-14	3	3
Cc1c(Br)c(O)c(Br)c(O)c1/C=N/n1c(-c2ccccc2)n[nH]c1=S	17	1	58*	.	7	35*
O=c1c(O)c(-c2cc(O)c(O)c(O)c2)oc2cc(O)cc(O)c12	1	-6	79*	-6	-9	48*
Cc1c(C=O)c(Cl)n(C)c(=O)c1C#N	67*	27*	53*	39*	97*	84*
O=C(NCc1ccco1)c1cc(-c2ccncc2)nc2ccccc12	4	1	0	22	-8	.
Cc1ccc2oc(=O)c3cnn(CC(=O)N(CCC(C)C)Cc4ccco4)c3c2c1	7	2	1	1	8	.
COCc1cc(C)nc(SCC(=O)c2ccc(O)c(O)c2)c1C#N	3	0	48*	-5	0	14

Screening data as filed in PubChem.
